Screens: PubChem BioAssay, Broad Institute
Shown are actives, neighbours in structure and some others; about 1% of the full set was active somewhere.
RAD52 inh: inhibitors of human RAD52 DNA annealing | recombinant RAD52 DNA annealing, FRET fluorescence | inhibition, % at 18.7 µM | 360,000 compounds, 0.46% hits | AID 651710;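 active = every replicate showing at least 50% inhibition; inconclusive = mean inhibition at least 50% but not in every replicate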
CAL PDZ FP-1: inhibitors of human CAL PDZ peptide binding | Q9HD26 | purified CAL PDZ, TMR-peptide fluorescence polarization, 1 h | inhibition, % at 24.9 µM | 300,000 compounds, 0.92% hits;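 active = mean inhibition of at least 30% with at least half of replicates also reaching 30%; inconclusive = no clear call, values can overlap the other calls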;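 also: 0% = DMSO neutral control and 100% = excess unlabeled competitor peptide PRC23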
CAL PDZ FP-2: human CAL PDZ-peptide interaction inhibition. 330,000 compounds, 0.02% hits. purified CAL PDZ, TMR-peptide fluorescence polarization, 1 h. Q9HD26. inhibition, % at 20 µM;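 active = highest replicate inhibition of at least 40%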;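 also: plate controls were DMSO neutral control wells for no effect and unlabeled competitor peptide control wells for full effect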
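System: tagged CAL PDZ domain. Schedule: 1 h room-temperature incubation prior to read. Signal: fluorescence polarization (mP). Measure: percent inhibition from loss of millipolarization.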
RAD54 branch: inhibitors of human RAD54 branch migration | inhibition, % at 10.4 µM | RAD54 Holliday junction branch migration, FAM/BHQ fluorescence | 360,000 compounds, 0.14% hits | Q92698;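 active = mean normalized replicate activity at least 40 and at least half of replicates scoring 40 or more; inconclusive = only one of the two criteria met; inactive = mean below 40 and under half of replicates reaching 40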;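 also: 0% = median of neutral control wells and 100% = median of positive control wells; inhibitors cause a drop in the FAM fluorescence signal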
PDI inh: PDI (human) enzyme inhibition; PDI insulin aggregation turbidity, A650, 90 min; P07237; 350,000 compounds, 0.052% hits; inhibition, % at 10 µM; AID 588391;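 active = mean inhibition across replicates of 30% or more, whatever share of single replicates reach that level; inconclusive = mean inhibition below 30% while every single replicate reaches 30%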
ERp5 block: inhibitors of human ERp5 | ERp5 insulin aggregation, absorbance 650 nm, 90 min | inhibition, % at 9.99 µM | 350,000 compounds, 0.05% hits | AID 651711;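 active = mean replicate inhibition above about 25%, with every replicate also reaching it, limit read from the data, passing the limit was not always enough; inconclusive = only one of those two criteria met; inactive = neither criterion met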
Target sequence (Q15084 whole entry, looked up): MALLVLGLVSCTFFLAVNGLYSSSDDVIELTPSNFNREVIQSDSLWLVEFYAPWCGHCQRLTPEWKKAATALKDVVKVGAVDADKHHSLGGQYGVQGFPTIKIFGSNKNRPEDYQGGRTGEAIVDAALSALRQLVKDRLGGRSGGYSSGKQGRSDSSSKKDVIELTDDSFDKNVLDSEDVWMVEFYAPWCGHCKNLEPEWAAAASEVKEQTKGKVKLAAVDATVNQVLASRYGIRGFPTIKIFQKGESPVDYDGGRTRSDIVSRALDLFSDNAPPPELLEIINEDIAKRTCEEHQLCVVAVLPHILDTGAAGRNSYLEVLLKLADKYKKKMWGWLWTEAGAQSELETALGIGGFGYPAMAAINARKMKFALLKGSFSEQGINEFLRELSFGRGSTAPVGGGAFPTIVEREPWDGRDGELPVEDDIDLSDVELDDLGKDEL
RAD52 DNA ctr: binds DNA, flagging false RAD52 inhibitor hits | Salmon sperm DNA/acridine orange FP displacement, DNA binding | AC50, µM | 1,000 compounds, 8% hits | shares compounds with RAD52 inh;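 active = fitted half-maximal concentration for signal loss at or below twice the highest dose tested, in every separate run, actives reach about 64 µM in these data; inconclusive = runs disagree, or flat partial signal loss, or poor fit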
* = called active by the depositor; i = inactive; ? = inconclusive; . = no result given.

SMILES	RAD52 inh	CAL PDZ FP-1	CAL PDZ FP-2	RAD54 branch	PDI inh	ERp5 block	RAD52 DNA ctr
CN(Cc1ccccc1)c1cc2c(c3c1ccn3C)C1CCC2C1 (centres undefined)	58*	.	.	-13	.	10	i
C[C@H]1CN([C@@H](C)CO)C(=O)c2cc(NC(=O)CCCCCC(=O)Nc3ccccc3N)ccc2O[C@@H]1CN(C)S(=O)(=O)c1cn(C)cn1	-2	.	.	.	.	-9	.
O=C(Nc1ccccc1F)N1[C@@H]2CNc3ccccc3[C@@H]2[C@@H]1CO	-32	.	.	10	.	0	.
O=C(C[C@H]1CC[C@@H]2[C@H](COC[C@H](O)CN2C(=O)c2ccccc2)O1)NCCCN1CCOCC1	.	.	.	12	.	.	.
COc1nc(N=C(N)N)nc2ccc(C)cc12	79*	.	.	.	.	-4	i
Cc1c(C(=O)Nc2ccc(S(=O)(=O)N(C)C3CCN(C)CC3)cc2)oc2c(Cl)cccc12	69*	-6	-5	9	3	19	i
C[C@@H]1CCCCO[C@H](CN(C)C(=O)Nc2ccccc2)[C@@H](C)CN([C@H](C)CO)C(=O)c2cc(NC(=O)c3ccncc3)ccc2O1	3	.	.	2	.	1	.
CCCC#Cc1ccc([C@@H]2[C@@H](C#N)N(S(=O)(=O)c3cccc(F)c3)[C@H]2CO)cc1	-96	.	.	2	.	-1	.
CC(NC(=O)CCc1ccccc1)c1ccc2c(c1)OCO2 (centres undefined)	108*	-3	-11	4	16	-1	i
CC(C)(C)S(=O)(=O)c1cnc(-c2ccc(Cl)cc2)nc1N	4	-5	0	.	-2	4	.
CCOc1ccc2nc(N(CCCN(C)C)C(=O)c3ccc(S(=O)(=O)N4CCc5ccccc5C4)cc3)sc2c1	59*	-1	-2	-2	-2	0	i
CCN(Cc1ccccc1)S(=O)(=O)c1ccc(C(=O)N(CCCN(C)C)c2nc3cc(C)cc(C)c3s2)cc1	-13	0	-1	-3	18	3	i
COc1ccc(-c2[nH]ncc2CN2CCCCCCC2)c(OC)c1	76*	0	0	.	1	4	i
CCCCCc1cc(=O)oc2c(C(CCN3CCCC3)c3cc(OC)c(OC)c(OC)c3)c(OC)cc(OC)c12 (centres undefined)	59*	0	-2	7	6	6	i
CC(C)CNC(=O)c1ccccc1-c1ccccc1C(=O)O	.	0	0	5	1	.	.
Cc1cc(N2CCN(C)CC2)nc2ccc(NC(=S)N3CCCCC3)cc12	71*	-2	1	43	1	3	i
CC(C)NC(=O)N[C@H]1CC[C@H](CC(=O)NCCCN(C)C)O[C@@H]1CO	.	.	.	-2	.	.	.
Cc1nc(Nc2nc(CSc3nc4ccccc4[nH]3)cc(=O)[nH]2)nc2ccccc12	.	.	0	1	1	.	.
Cc1noc(C)c1C(=O)OCC(=O)NCCc1ccc(S(N)(=O)=O)cc1	-10	-5	0	-23	-8	1	.
Cc1ccc(S(=O)(=O)Nc2ccc3c(c2)C(=O)N([C@H](C)CO)C[C@H](C)[C@H](CN(C)C)OCCCC[C@H](C)O3)cc1	-5	.	.	2	.	-4	.
O=C(C[C@H]1CC[C@H]2[C@@H](COC[C@@H](O)CN2C(=O)Nc2ccccc2)O1)NC1Cc2ccccc2C1	5	.	.	-1	.	4	.
NCCCC[C@@H]1NC(=O)c2cc([N+](=O)[O-])cc(F)c2NCCCC[C@@H](C(N)=O)NC(=O)[C@H](CCC(N)=O)NC1=O	80*	1	0	22	0	0	i
COc1ccc(/C=N/Nc2cc(N3CCCC3)nc(N3CCCC3)n2)cc1	73*	-2	-1	7	-5	6	i
CC[C@@H](C)[C@@H]1CN([C@@H](C)CN2CCC[C@H]2CN2C(N)=NC[C@H]2CC(C)C)C(=N)N1CCc1ccc(Cl)c(Cl)c1	37	-1	-3	16	10	3	.
COC(=O)C[C@H]1C[C@@H]2c3cc(NS(=O)(=O)c4ccc(OC)cc4)ccc3O[C@@H]2[C@@H](CO)O1	.	.	.	-7	.	.	.
SMILES	RAD52 inh	CAL PDZ FP-1	CAL PDZ FP-2	RAD54 branch	PDI inh	ERp5 block	RAD52 DNA ctr
COc1cccc(NC(=O)N2C[C@@H](O)COC[C@H]3O[C@@H](CC(=O)NC4Cc5ccccc5C4)CC[C@@H]32)c1	-3	.	.	3	.	0	.
C[C@H]1CN([C@@H](C)CO)S(=O)(=O)c2ccc(-c3cccc(C#N)c3)cc2O[C@H]1CN(C)C	-1	.	.	-3	.	-2	.
N[C@@H](CO)c1cn([C@@H](Cc2cc3ccccc3[nH]2)C(=O)N2CCNCC2)nn1	93*	-2	0	34	-4	-3	i
Cc1cccn2c(=O)c3cc(C(=O)NC(C)c4ccccc4)c(=N)n(CCCn4ccnc4)c3nc12 (centres undefined)	68*	2	-1	.	2	-10	i
OC(CN1CCNCC1)Cn1c2ccccc2c2ccccc21 (centres undefined)	79*	0	1	19	14	1	i
CC(C)CC#Cc1cnc2c(c1)C(=O)N([C@@H](C)CO)C[C@H](C)[C@@H](CN(C)C(=O)CCN1CCCCC1)O2	10	.	.	9	.	8	.
COc1ccc2c(c1OC)c(=O)n1c3ccc(OC(C)C(=O)NCCN4CCOCC4)cc3c3ccnc2c31 (centres undefined)	66*	-9	0	97*	.	4	?
Cc1cc(C)c2sc(N(CCCN(C)C)C(=O)CN3C(=O)c4ccccc4C3=O)nc2c1	67*	-5	-4	41	2	6	i
O=C(Nc1cccc(C(=O)Nc2cccc(Br)c2)c1)c1ccccc1	94*	1	-2	-3	-6	0	i
CCN1CCN(c2cc(C)c3cc(NC(=S)N(C)Cc4ccccc4)ccc3n2)CC1	23	-3	0	18	-9	0	.
COc1cc2nc(N(CCCN(C)C)C(=O)c3ccc(C(=O)c4ccccc4)cc3)sc2cc1OC	72*	1	-2	30	10	-3	i
Cc1ccc(S(=O)(=O)N[C@@H]2CC[C@@H](CC(=O)NCCc3ccncc3)O[C@H]2CO)cc1	-2	.	.	-1	.	-3	.
CCN1CCN(Cc2ccc(NC(=O)c3ccc(C)c(NC(=O)c4nccnc4N)c3)cc2C(F)(F)F)CC1	67*	-2	-4	11	-4	4	i
CN(C)c1ccc(C(CN)c2c[nH]c3ccccc23)cc1 (centres undefined)	84*	-2	2	-8	5	-1	i
NC(N)=Nc1nc(-c2ccccc2)c2ccccc2n1	64*	11	-11	51*	-1	0	i
